ChEMBL document CHEMBL4184148 (Bioorg Med Chem Lett, 2017)
pIC50: −log10 of the molar value.

Experiments:
[1] = target: Epidermal growth factor receptor (Homo sapiens) (UniProt P00533); assay: Binding affinity to wild-type human partial length EGFR (R669 to V1011 residues) expressed in Escherichia coli BL21 at 1 uM by Kinomescan method relative to control
[2] = target: Ribosomal protein S6 kinase alpha-2 (Homo sapiens) (UniProt Q15349); assay: Binding affinity to wild-type human partial length C-terminal RSK2 kinase domain 2 (V402 to S715 residues) expressed in HEK293 cells at 1 uM by Kinomescan method relative to control; type: cell-based
[3] = target: Mitotic checkpoint serine/threonine-protein kinase BUB1 (Homo sapiens) (UniProt O43683); assay: Binding affinity to wild-type human partial length BUB1 (Q724 to K1085 residues) expressed in HEK293 cells at 1 uM by Kinomescan method relative to control; type: cell-based
[4] = target: Serine/threonine-protein kinase 26 (Homo sapiens) (UniProt Q9P289); assay: Binding affinity to wild-type human full length MST4 (M1 to P416 residues) expressed in HEK293 cells at 1 uM by Kinomescan method relative to control; type: cell-based
Procedure, shortened: (§1)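 Run as one kinome-wide competition binding panel with each compound at a single fixed concentration. Results were plotted as a kinome-wide selectivity map.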

[5] = target: Mitogen-activated protein kinase kinase kinase 12 (DLK) (Homo sapiens) (UniProt Q12852); assay: Binding affinity to wild-type human full length DLK (M1 to P859 residues) expressed in HEK293 cells at 1 uM by Kinomescan method relative to control
[6] = target: Cyclin-dependent kinase-like 1 (Homo sapiens) (UniProt Q00532); assay: Binding affinity to wild-type human full length CDKL1 (M1 to I358 residues) expressed in HEK293 cells at 1 uM by Kinomescan method relative to control; type: cell-based; procedure, shortened: as §1
[7] = target: STE20-like serine/threonine-protein kinase (Homo sapiens) (UniProt Q9H2G2); assay: Binding affinity to wild-type human partial length SLK (S14 to A307 residues) expressed in Escherichia coli BL21 at 1 uM by Kinomescan method relative to control
[8] = target: Receptor tyrosine-protein kinase erbB-3 (Homo sapiens) (UniProt P21860); assay: Binding affinity to wild-type human partial length ERBB3 (G684 to A987 residues) expressed in HEK293 cells at 1 uM by Kinomescan method relative to control; type: cell-based
[9] = target: Tyrosine-protein kinase Mer (Homo sapiens) (UniProt Q12866); assay: Binding affinity to wild-type human partial length MERTK (R557 to L884 residues) expressed in Escherichia coli BL21 at 1 uM by Kinomescan method relative to control
[10] = target: Mast/stem cell growth factor receptor Kit (Homo sapiens) (UniProt P10721); assay: Binding affinity to wild-type human partial length KIT (I571 to D952 residues) expressed in Escherichia coli BL21 at 1 uM by Kinomescan method relative to control
[11] = system: Tyrosine-protein kinase ABL1 (Homo sapiens), P00519 [H396P]; assay: Binding affinity to human non-phosphorylated ABL1 H396P mutant (S229 to K512 residues) expressed in HEK293 cells at 1 uM by Kinomescan method relative to control; type: cell-based
[12] = target: RAC-beta serine/threonine-protein kinase (Homo sapiens) (UniProt P31751); assay: Binding affinity to wild-type human partial length AKT2 expressed in Escherichia coli BL21 at 1 uM by Kinomescan method relative to control
Procedure, shortened: (§2)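 Kinome-wide competition binding panel run by an outside provider, with each compound tested at a single concentration. Activity is read against the kinase panel.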

[13] = target: Megakaryocyte-associated tyrosine-protein kinase (Homo sapiens) (UniProt P42679); assay: Binding affinity to wild-type human full length CTK (M43 to P508 residues) expressed in HEK293 cells at 1 uM by Kinomescan method relative to control; type: cell-based; procedure, shortened: as §1
[14] = target: Casein kinase I isoform gamma-2 (Homo sapiens) (UniProt P78368); assay: Binding affinity to wild-type human full length CSNK1G2 (M1 to K415 residues) expressed in Escherichia coli BL21 at 1 uM by Kinomescan method relative to control; procedure, shortened: as §1
[15] = target: Mitogen-activated protein kinase kinase kinase 13 (Homo sapiens) (UniProt O43283); assay: Binding affinity to wild-type human full length LZK (M1 to W966 residues) expressed in HEK293 cells at 1 uM by Kinomescan method relative to control; type: cell-based; procedure, shortened: as §1
[16] = system: Receptor-type tyrosine-protein kinase FLT3 (Homo sapiens), P36888 [D835V]; assay: Binding affinity to human partial length FLT3 D835V mutant (V592 to Y969 residues) expressed in Escherichia coli BL21 at 1 uM by Kinomescan method relative to control
[17] = target: Interleukin-1 receptor-associated kinase 1 (Homo sapiens) (UniProt P51617); assay: Binding affinity to wild-type human partial length IRAK1 (R194 to S712 residues) expressed in HEK293 cells at 1 uM by Kinomescan method relative to control; type: cell-based
[18] = target: Homeodomain-interacting protein kinase 3 (Homo sapiens) (UniProt Q9H422); assay: Binding affinity to wild-type human partial length HIPK3 (M153 to N562 residues) expressed in HEK293 cells at 1 uM by Kinomescan method relative to control; type: cell-based
[19] = target: Aurora kinase B (Homo sapiens, UniProt Q96GD4); assay: Inhibition of recombinant full length His-tagged human Aurora B expressed in baculovirus expression system by Z'LYTE assay
Procedure, shortened: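 Z'LYTE biochemical kinase assay run at the Km ATP concentration for each kinase. IC50 was determined and reported ± standard error.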

[20] = target: Mitogen-activated protein kinase 12 (Homo sapiens) (UniProt P53778); assay: Binding affinity to wild-type human full length p38-gamma (M1 to L367 residues) expressed in HEK293 cells at 1 uM by Kinomescan method relative to control; type: cell-based; procedure, shortened: as §2
[21] = target: Ribosomal protein S6 kinase alpha-5 (Homo sapiens) (UniProt O75582); assay: Binding affinity to wild-type human partial length N-terminal RPS6KA5 kinase domain 1 expressed in Escherichia coli BL21 at 1 uM by Kinomescan method relative to control
[22] = target: Muscle, skeletal receptor tyrosine-protein kinase (Homo sapiens) (UniProt O15146); assay: Binding affinity to wild-type human partial length MUSK (M553 to V869 residues) expressed in Escherichia coli BL21 at 1 uM by Kinomescan method relative to control
[23] = target: Tyrosine-protein kinase Lck (Homo sapiens) (UniProt P06239); assay: Binding affinity to wild-type human partial length LCK (R207 to P509 residues) expressed in Escherichia coli BL21 at 1 uM by Kinomescan method relative to control
[24] = target: Macrophage-stimulating protein receptor (Homo sapiens) (UniProt Q04912); assay: Binding affinity to wild-type human partial length MST1R (I1057 to L1363 residues) expressed in Escherichia coli BL21 at 1 uM by Kinomescan method relative to control
[25] = target: Serine/threonine-protein kinase 35 (Homo sapiens) (UniProt Q8TDR2); assay: Binding affinity to wild-type human partial length STK35 (G182 to A534 residues) expressed in Escherichia coli BL21 at 1 uM by Kinomescan method relative to control
Chain of Serine/threonine-protein kinase 35 (Homo sapiens) (Q8TDR2 whole entry, the tested form may be a part): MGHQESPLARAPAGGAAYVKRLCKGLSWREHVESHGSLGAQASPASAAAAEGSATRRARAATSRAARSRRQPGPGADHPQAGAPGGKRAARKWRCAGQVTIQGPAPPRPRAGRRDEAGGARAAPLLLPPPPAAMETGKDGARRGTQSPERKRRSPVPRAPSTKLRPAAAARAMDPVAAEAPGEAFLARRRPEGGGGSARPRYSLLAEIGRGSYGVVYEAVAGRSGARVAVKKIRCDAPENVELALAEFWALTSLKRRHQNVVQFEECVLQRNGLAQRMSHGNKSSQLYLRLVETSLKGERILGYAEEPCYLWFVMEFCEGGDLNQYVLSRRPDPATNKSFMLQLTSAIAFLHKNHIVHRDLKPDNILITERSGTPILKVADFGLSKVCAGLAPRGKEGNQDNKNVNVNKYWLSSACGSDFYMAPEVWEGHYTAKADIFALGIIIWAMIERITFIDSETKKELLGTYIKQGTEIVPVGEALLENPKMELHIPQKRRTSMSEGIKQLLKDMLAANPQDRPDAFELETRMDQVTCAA

Chain of Muscle, skeletal receptor tyrosine-protein kinase (Homo sapiens) (O15146 whole entry, the tested form may be a part): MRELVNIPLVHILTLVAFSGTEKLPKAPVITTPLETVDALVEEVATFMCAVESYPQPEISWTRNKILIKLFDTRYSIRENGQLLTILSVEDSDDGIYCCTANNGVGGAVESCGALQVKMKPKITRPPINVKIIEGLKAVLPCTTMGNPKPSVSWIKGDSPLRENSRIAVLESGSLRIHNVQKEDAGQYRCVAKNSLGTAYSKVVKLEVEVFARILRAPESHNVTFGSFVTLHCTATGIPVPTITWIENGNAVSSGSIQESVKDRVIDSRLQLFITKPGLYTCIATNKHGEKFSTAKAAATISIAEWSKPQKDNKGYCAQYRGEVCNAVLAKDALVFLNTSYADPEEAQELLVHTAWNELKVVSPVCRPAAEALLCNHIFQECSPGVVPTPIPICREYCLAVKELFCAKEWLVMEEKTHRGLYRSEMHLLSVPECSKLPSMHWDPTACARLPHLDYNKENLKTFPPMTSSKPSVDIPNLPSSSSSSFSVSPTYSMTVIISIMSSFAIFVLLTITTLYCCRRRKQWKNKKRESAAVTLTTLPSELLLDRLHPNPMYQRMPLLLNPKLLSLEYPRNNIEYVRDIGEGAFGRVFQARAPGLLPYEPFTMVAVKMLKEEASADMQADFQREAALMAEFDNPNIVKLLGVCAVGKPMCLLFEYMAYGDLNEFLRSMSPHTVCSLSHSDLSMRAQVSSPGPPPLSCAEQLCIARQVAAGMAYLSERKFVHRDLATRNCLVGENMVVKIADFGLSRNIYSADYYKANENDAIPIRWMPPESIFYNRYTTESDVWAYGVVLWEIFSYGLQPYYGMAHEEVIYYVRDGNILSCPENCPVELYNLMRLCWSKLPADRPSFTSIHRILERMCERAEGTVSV
Chain of Receptor tyrosine-protein kinase erbB-3 (Homo sapiens) (P21860 whole entry, the tested form may be a part): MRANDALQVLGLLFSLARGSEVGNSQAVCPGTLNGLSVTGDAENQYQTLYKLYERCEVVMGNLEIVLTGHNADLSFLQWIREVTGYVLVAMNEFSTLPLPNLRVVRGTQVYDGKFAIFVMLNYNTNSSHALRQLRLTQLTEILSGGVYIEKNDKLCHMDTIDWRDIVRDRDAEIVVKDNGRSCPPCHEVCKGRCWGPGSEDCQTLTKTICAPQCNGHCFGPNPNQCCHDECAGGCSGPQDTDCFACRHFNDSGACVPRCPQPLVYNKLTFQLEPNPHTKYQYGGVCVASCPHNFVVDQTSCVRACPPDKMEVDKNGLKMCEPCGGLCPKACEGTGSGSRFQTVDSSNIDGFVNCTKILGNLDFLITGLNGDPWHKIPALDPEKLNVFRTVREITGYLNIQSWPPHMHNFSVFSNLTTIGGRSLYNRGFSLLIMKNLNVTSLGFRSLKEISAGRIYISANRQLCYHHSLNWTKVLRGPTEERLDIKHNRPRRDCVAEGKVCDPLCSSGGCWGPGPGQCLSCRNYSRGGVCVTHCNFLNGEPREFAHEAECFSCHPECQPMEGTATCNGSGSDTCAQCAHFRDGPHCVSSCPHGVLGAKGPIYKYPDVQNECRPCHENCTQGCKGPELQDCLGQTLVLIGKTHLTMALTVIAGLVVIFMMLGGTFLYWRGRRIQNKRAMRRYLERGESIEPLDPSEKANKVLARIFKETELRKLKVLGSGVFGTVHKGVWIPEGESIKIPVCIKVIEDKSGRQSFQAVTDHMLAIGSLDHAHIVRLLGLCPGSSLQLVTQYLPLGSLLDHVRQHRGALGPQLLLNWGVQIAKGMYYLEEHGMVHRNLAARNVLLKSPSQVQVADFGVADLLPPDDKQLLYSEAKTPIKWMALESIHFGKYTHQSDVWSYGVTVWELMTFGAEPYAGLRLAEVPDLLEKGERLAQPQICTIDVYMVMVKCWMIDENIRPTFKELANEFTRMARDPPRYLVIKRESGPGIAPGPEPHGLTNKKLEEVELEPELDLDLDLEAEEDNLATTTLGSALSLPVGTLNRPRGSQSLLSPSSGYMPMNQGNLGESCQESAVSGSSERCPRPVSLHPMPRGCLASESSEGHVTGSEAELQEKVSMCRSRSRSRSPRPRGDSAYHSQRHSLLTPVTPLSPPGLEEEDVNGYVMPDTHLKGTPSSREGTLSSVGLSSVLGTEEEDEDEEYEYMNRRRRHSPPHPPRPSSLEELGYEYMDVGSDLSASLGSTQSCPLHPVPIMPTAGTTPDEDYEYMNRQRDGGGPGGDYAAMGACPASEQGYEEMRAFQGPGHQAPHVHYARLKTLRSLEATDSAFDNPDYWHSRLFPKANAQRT
Chain of Tyrosine-protein kinase Mer (Homo sapiens) (Q12866 whole entry, the tested form may be a part): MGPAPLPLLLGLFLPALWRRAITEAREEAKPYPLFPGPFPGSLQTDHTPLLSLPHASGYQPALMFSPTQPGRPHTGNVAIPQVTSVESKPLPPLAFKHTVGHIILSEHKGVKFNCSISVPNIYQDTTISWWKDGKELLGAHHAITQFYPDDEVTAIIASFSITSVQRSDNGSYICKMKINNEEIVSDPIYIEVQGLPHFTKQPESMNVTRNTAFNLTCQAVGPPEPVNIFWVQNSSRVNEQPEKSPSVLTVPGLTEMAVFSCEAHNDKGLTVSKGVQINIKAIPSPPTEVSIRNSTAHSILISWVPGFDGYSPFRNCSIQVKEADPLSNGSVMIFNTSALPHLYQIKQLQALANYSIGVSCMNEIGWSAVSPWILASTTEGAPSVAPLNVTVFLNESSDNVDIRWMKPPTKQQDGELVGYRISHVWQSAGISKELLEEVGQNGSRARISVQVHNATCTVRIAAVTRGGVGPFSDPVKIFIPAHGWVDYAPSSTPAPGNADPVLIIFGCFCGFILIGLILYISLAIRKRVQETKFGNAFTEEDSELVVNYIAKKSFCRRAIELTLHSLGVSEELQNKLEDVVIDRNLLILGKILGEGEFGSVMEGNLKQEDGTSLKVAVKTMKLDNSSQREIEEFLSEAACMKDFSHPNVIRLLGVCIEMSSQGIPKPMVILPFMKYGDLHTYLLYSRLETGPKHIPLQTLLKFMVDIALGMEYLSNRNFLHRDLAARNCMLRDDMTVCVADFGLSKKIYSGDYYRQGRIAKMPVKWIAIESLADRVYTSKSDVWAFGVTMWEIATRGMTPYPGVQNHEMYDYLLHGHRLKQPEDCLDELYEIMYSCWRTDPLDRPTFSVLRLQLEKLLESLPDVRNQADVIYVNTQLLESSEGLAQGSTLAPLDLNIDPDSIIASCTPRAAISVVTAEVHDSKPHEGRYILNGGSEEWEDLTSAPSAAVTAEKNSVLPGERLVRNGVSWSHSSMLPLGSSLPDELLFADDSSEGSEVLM
Chain of STE20-like serine/threonine-protein kinase (Homo sapiens) (Q9H2G2 whole entry, looked up, the tested form may be a part): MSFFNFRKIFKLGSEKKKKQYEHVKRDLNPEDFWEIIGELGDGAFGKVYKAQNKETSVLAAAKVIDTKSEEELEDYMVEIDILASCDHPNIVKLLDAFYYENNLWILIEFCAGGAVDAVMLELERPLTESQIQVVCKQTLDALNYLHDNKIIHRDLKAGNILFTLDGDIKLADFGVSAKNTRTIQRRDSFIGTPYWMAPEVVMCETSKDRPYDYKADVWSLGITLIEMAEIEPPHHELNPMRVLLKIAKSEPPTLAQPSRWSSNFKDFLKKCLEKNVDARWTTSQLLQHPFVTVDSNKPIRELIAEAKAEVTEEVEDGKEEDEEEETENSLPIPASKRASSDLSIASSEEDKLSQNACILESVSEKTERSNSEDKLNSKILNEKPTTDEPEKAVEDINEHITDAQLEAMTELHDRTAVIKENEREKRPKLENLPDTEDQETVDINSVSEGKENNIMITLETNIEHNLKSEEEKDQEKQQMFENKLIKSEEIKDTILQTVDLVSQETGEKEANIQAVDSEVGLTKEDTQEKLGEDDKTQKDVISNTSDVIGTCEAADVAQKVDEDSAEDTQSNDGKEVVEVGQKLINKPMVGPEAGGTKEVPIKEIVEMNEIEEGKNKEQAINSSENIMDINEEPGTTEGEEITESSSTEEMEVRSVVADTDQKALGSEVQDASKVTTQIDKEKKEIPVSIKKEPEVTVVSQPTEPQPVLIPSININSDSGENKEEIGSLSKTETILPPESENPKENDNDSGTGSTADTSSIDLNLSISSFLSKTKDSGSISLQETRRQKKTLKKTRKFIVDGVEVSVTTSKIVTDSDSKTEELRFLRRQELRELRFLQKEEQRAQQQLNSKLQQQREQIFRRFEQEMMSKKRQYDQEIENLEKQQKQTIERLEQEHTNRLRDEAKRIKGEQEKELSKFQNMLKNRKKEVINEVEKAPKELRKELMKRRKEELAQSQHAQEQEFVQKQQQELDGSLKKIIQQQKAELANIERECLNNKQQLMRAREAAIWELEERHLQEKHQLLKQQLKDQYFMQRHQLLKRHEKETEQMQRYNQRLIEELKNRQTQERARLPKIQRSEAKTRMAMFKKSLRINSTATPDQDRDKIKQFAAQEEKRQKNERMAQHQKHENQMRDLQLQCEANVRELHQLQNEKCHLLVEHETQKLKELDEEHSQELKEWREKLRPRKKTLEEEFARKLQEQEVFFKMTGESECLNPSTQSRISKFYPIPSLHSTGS

SMILES | Activity [1] | Activity [2] | Activity [3] | Activity [4] | Activity [5] | Activity [6] | Activity [7] | Activity [8] | Activity [9] | Activity [10] | Activity [11] | Activity [12] | Activity [13] | Activity [14] | Activity [15] | Activity [16] | Activity [17] | Activity [18] | pIC50 [19] | Activity [20] | further results
C=CC(=O)Nc1ccc(C(=O)Nc2ccc(Nc3ncc4c(n3)N(C)c3ccc(C)cc3C(=O)N4C)cc2)cc1 | 83% | 100% | 95% | 100% | 100% | 92% | 94% | 81% | 80% | 98% | 84% | 95% | 100% | 97% | 87% | 90% | 95% | 95% | 7.54 | 67% | Activity [21]: 100%; Activity [22]: 96%; Activity [23]: 90%; Activity [24]: 82%; Activity [25]: 96%
CCC(=O)Nc1ccc(C(=O)Nc2ccc(Nc3ncc4c(n3)N(C)c3ccc(C)cc3C(=O)N4C)cc2)cc1 | 69% | 100% | 98% | 98% | 98% | 88% | 87% | 85% | 100% | 84% | 62% | 100% | 95% | 86% | 82% | 86% | 90% | 67% | 7.39 | 86% | Activity [21]: 100%; Activity [22]: 95%; Activity [23]: 86%; Activity [24]: 85%; Activity [25]: 77%
